Source: PMC11451551 (Science Advances, 2024)

Tests used:
[1] = tested on: Molt-4 cells; test: Cell viability assay; format: cell-based, human
Procedure, shortened: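 Molt-4 or RS4;11 leukaemia cells were plated at 50,000 per well in medium with 10% human serum. They were exposed 48 h to a threefold dilution series of test compound, 5 to 0.020 μM, each concentration in duplicate on at least three occasions. Viable cells were read by CellTiter-Glo luminescence, and EC50 was taken from a sigmoidal fit.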

[2] = tested on: digitonin-permeabilized Molt-4 cells; test: Permeabilized cell JC-1 assay; format: cell-based, human
Procedure, shortened: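 Molt-4 cells were washed into DTEB buffer (trehalose, KCl, EDTA/EGTA, 0.1% BSA, succinate, 10 mM Hepes-KOH pH 7.5) containing 2 μM JC-1, 0.01% digitonin, 10 mM β-mercaptoethanol and oligomycin (20 μg/ml). After 10 min at room temperature they were diluted with an equal volume of buffer and test compound was added. DMSO was the negative control; FCCP 10 μM final defined 100% depolarization. Fluorescence at 590 nm was read every 10 min, 37°C, 1–3 h. EC50 from % depolarization.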

[3] = tested on: anesthetized beagle dogs; test: in vivo; format: in vivo, dog; settings: for effect on cardiovascular parameters / effect on platelets: iv bolus
[4] = tested on: circulating platelets in SCID/bg mice; test: Assessment of platelet levels in mice; format: in vivo, mouse; settings: single dose: 9 0.1 mg/kg iv, 10 0.6 mg/kg iv, navitoclax 50 mg/kg oral
Procedure, shortened: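 Female SCID/bg mice were randomised (15 per group) and given one dose of vehicle or test compound, intravenously or by oral gavage. At 6, 72 and 168 h, five mice per group were bled from the retro-orbital plexus under sevoflurane into heparinised vials and then euthanised without recovery. Platelets were counted on an automated haematology analyser; results are group means with SEM.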

[5] = in vivo; format: in vivo, dog; settings: male, beagle, dog, in vivo, 0.3 mg/kg
[6] = tested on: H1650 tumors; test: H1650 xenograft efficacy in SCID/bg mice; format: in vivo, mouse
Procedure, shortened: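 H1650 or PC-9 NSCLC cells (RPMI 1640, 10% heat-inactivated FBS, ≤5 passages, mycoplasma-free) were injected subcutaneously at 5×10^6 cells into the right flank of 8-week-old female SCID/bg mice (~22 g). Docetaxel was given 7.5 mg/kg iv QDx1 and conjugates intraperitoneally. In the single-dose study (H1650 only), tumours were ~200 mm³ and treatment began on day 9, QDx1. In the other study, treatment began on day 10, Q7D×2. Volumes are means of eight tumours.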

| Permeabilized Molt-4 EC50 [2] | effect on platelets [3] | effect on platelets at 6 hours [4] | Compound | effect on cardiovascular parameters [3] | also measured |
| --- | --- | --- | --- | --- | --- |
| subnanomolar | expected thrombocytopenia | severe thrombocytopenia | CNCCOC12CC3(C)CC(C)(CC(Cn4ncc(-c5ccc(N6CCc7cccc(C(=O)Nc8nc9ccccc9s8)c7C6)nc5C(=O)O)c4C)(C3)C1)C2 [compound 9] | marked changes in cardiovascular parameters | EC50 ([1]; read-out: Molt-4 cell EC50, 10% human serum, 48 h): 8 nM |
|  |  | severe thrombocytopenia | CC1(C)CCC(c2ccc(Cl)cc2)=C(CN2CCN(c3ccc(C(=O)NS(=O)(=O)c4ccc(N[C@H](CCN5CCOCC5)CSc5ccccc5)c(S(=O)(=O)C(F)(F)F)c4)cc3)CC2)C1 [navitoclax, reference compound] |  |  |

Continued, compound first:

| Compound | Permeabilized Molt-4 EC50 [2] | effect on platelets [3] | effect on platelets at 6 hours [4] | effect on cardiovascular parameters [3] | also measured |
| --- | --- | --- | --- | --- | --- |
| Cc1c(-c2ccc(N3CCc4cccc(C(=O)Nc5nc6ccccc6s5)c4C3)nc2C(=O)O)cnn1CC12CC3(C)CC(C)(C1)CC(OCCNCCS(=O)(=O)O)(C3)C2 [compound 10] | subnanomolar | no decrease in platelets | no significant reduction of platelet number | only minimal to moderate effects on cardiovascular parameters | loss of Molt-4 activity relative to 9 [1]: over 30 fold |
| Cc1c(-c2ccc(N3CCc4cccc(C(=O)Nc5nc6ccccc6s5)c4C3)nc2C(=O)O)cnn1CC12CC3(C)CC(C)(C1)CC(OCCNCC[C@H](O)CO)(C3)C2 [compound 11] |  |  |  |  | Cmax [5]: 1020 ng/mL; effect on cardiovascular function ([3]; 0.3 mg/kg per minute): cardiovascular collapse in both animals; effect on cardiovascular function ([3]; 0.01 and 0.1 mg/kg per minute): no impact on blood pressure or other indices of cardiovascular function; plasma concentration without impact on cardiovascular function ([3]; infusion 0.01 and 0.1 mg/kg per minute): ≤ 447 ng/mL; estimated cardiovascular TI (dog tolerated plasma level vs free 11 in monkeys) ([3]; male, beagle, dog, in vivo): > 65 fold |
| CC(=O)O[C@@]12CO[C@@H]1C[C@H](O)[C@@]1(C)C(=O)[C@H](O)C3=C(C)[C@@H](OC(=O)[C@H](O)[C@@H](NC(=O)OC(C)(C)C)c4ccccc4)C[C@@](O)([C@@H](OC(=O)c4ccccc4)[C@H]21)C3(C)C [docetaxel] |  |  |  |  | tumor growth inhibition (TGI) ([6]; 7.5 mg/kg iv QDx1, alone (single-dose ADC study)): 81%; time by which all tumors were relapsed ([6]; single agent): ≤ 46 days |
